Molecular target: T1, Hexokinase-4 (Homo sapiens) (UniProt P35557)
T1 sequence (whole entry): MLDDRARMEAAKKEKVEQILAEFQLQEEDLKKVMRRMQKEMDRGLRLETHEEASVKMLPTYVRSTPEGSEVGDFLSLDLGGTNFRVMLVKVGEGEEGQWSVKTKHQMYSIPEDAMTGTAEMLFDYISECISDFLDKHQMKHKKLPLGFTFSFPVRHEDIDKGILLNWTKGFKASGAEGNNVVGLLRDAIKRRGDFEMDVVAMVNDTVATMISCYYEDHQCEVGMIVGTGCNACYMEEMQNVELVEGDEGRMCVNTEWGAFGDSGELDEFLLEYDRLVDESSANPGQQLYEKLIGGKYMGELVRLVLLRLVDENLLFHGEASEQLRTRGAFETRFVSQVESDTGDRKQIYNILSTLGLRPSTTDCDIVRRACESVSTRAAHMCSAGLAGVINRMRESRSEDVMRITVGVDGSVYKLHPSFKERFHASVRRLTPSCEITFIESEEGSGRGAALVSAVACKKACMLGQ
Assay: Activation of human recombinant glucokinase assessed as concentration required for 1.5 fold increase in enzymatic activity
Summary of the method: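 Human recombinant GK; activator at fixed concentrations from ∼0.010 to 30 μM, each in duplicate, with glucose held at 5 mM. SC1.5 is the activator concentration giving a 1.5-fold rise in enzymatic activity over untreated GK. Assay CV was about 15%.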

Activity [µM]	Compound
0.292	CS(=O)(=O)c1ccc(C(CC2CCCC2)C(=O)Nc2nccs2)cc1F (racemic)
0.579	CS(=O)(=O)c1ccc(C(CC2CCCC2)C(=O)Nc2nccs2)cc1N (racemic)

Reference: ChEMBL document CHEMBL2163188, “Discovery of piragliatin--first glucokinase activator studied in type 2 diabetic patients” (J Med Chem, 2012)
